Measurements reported in ChEMBL document CHEMBL2375313, “Synthesis, in vitro antitumor evaluation and DNA-binding study of novel tetrahydroquinolines and some derived tricyclic and tetracyclic ring systems” (Eur J Med Chem, 2013).

Legend:
Assay type in all cases: functional
[1] = test system: RPMI-8226; test: Cytotoxicity against human RPMI8226 cells assessed as growth inhibition at 10 uM after 48 hrs by sulphorhodamine B assay; settings: RPMI-8226, 48 h, read-out: GI
Summary of the method: (§1)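 NCI-60 one-dose screen per the NCI Drug Evaluation Branch protocol. Cells given a single 10 µM concentration with 48 h continuous exposure. Growth estimated by sulphorhodamine B protein assay. Result expressed as percentage growth inhibition relative to untreated growth.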

[2] = test system: NCI-H23; test: Cytotoxicity against human NCI-H23 cells assessed as growth inhibition at 10 uM after 48 hrs by sulphorhodamine B assay; settings: NCI-H23, 48 h, read-out: GI; summary of the method: as §1
[3] = test system: SF-295; test: Cytotoxicity against human SF295 cells assessed as growth inhibition at 10 uM after 48 hrs by sulphorhodamine B assay; settings: SF-295, 48 h, read-out: GI; summary of the method: as §1
[4] = test system: HCT-116; test: Cytotoxicity against human HCT116 cells assessed as growth inhibition at 10 uM after 48 hrs by sulphorhodamine B assay; settings: HCT-116, 48 h, read-out: GI; summary of the method: as §1
[5] = test system: UO-31; test: Cytotoxicity against human UO31 cells assessed as growth inhibition at 10 uM after 48 hrs by sulphorhodamine B assay; settings: UO-31, 48 h, read-out: GI; summary of the method: as §1
[6] = test system: CAKI-1; test: Cytotoxicity against human Caki1 cells assessed as growth inhibition at 10 uM after 48 hrs by sulphorhodamine B assay; settings: CAKI-1, 48 h, read-out: GI; summary of the method: as §1
[7] = test system: U-251; test: Cytotoxicity against human U251 cells assessed as growth inhibition at 10 uM after 48 hrs by sulphorhodamine B assay; settings: U-251, 48 h, read-out: GI; summary of the method: as §1
[8] = test system: IGROV-1; test: Cytotoxicity against human IGROV1 cells assessed as growth inhibition at 10 uM after 48 hrs by sulphorhodamine B assay; settings: IGROV-1, 48 h, read-out: GI; summary of the method: as §1
[9] = test system: SK-MEL-2; test: Cytotoxicity against human SK-MEL-2 cells assessed as growth inhibition at 10 uM after 48 hrs by sulphorhodamine B assay; settings: SK-MEL-2, 48 h, read-out: GI; summary of the method: as §1
[10] = test system: A549; test: Cytotoxicity against human A549 cells assessed as growth inhibition at 10 uM after 48 hrs by sulphorhodamine B assay; settings: A549, 48 h, read-out: GI; summary of the method: as §1
[11] = test system: LOX IMVI; test: Cytotoxicity against human LOXIMVI cells assessed as growth inhibition at 10 uM after 48 hrs by sulphorhodamine B assay; settings: read-out: GI; summary of the method: as §1
[12] = test system: HL-60(TB); test: Cytotoxicity against human HL-60(TB) cells assessed as growth inhibition at 10 uM after 48 hrs by sulphorhodamine B assay; settings: HL-60, 48 h, read-out: GI
Summary of the method: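 NCI-60 one-dose primary screen run to the Drug Evaluation Branch protocol. Cells are exposed to a single 10 µM concentration for 48 h continuously, and growth is read by SRB protein assay. Data are reported as percent growth of treated cells, expressed as % growth inhibition.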

[13] = test system: HOP-92; test: Cytotoxicity against human HOP92 cells assessed as growth inhibition at 10 uM after 48 hrs by sulphorhodamine B assay; settings: HOP-92, 48 h, read-out: GI; summary of the method: as §1
[14] = test system: MCF7; test: Cytotoxicity against human MCF7 cells assessed as growth inhibition at 10 uM after 48 hrs by sulphorhodamine B assay; settings: MCF7, 48 h, read-out: GI; summary of the method: as §1
[15] = test system: SF-268; test: Cytotoxicity against human SF268 cells assessed as growth inhibition at 10 uM after 48 hrs by sulphorhodamine B assay; settings: SF-268, 48 h, read-out: GI; summary of the method: as §1
[16] = test system: SNB-19; test: Cytotoxicity against human SNB19 cells assessed as growth inhibition at 10 uM after 48 hrs by sulphorhodamine B assay; settings: SNB-19, 48 h, read-out: GI; summary of the method: as §1
[17] = test system: SR; test: Cytotoxicity against human SR cells assessed as growth inhibition at 10 uM after 48 hrs by sulphorhodamine B assay; settings: read-out: GI; summary of the method: as §1
[18] = test system: A498; test: Cytotoxicity against human A498 cells assessed as growth inhibition at 10 uM after 48 hrs by sulphorhodamine B assay; settings: A498, 48 h, read-out: GI; summary of the method: as §1
[19] = test system: MDA-MB-468; test: Cytotoxicity against human MDA-MB-468 cells assessed as growth inhibition at 10 uM after 48 hrs by sulphorhodamine B assay; settings: MDA-MB-468, 48 h, read-out: GI; summary of the method: as §1
[20] = test system: MOLT-4; test: Cytotoxicity against human MOLT4 cells assessed as growth inhibition at 10 uM after 48 hrs by sulphorhodamine B assay; settings: MOLT-4, 48 h, read-out: GI; summary of the method: as §1
[21] = test system: CCRF-CEM; test: Cytotoxicity against human CCRF-CEM cells assessed as growth inhibition at 10 uM after 48 hrs by sulphorhodamine B assay; settings: read-out: GI; summary of the method: as §1
[22] = test system: SNB-75; test: Cytotoxicity against human SNB75 cells assessed as growth inhibition at 10 uM after 48 hrs by sulphorhodamine B assay; settings: SNB-75, 48 h, read-out: GI; summary of the method: as §1
[23] = test system: OVCAR-5; test: Cytotoxicity against human OVCAR5 cells assessed as growth inhibition at 10 uM after 48 hrs by sulphorhodamine B assay; settings: OVCAR-5, 48 h, read-out: GI; summary of the method: as §1
[24] = test system: T47D; test: Cytotoxicity against human T47D cells assessed as growth inhibition at 10 uM after 48 hrs by sulphorhodamine B assay; settings: read-out: GI; summary of the method: as §1
[25] = Cytotoxicity against human EKVX cells assessed as growth inhibition at 10 uM after 48 hrs by sulphorhodamine B assay; settings: read-out: GI; summary of the method: as §1
[26] = test system: Hs-578T; test: Cytotoxicity against human Hs578T cells assessed as growth inhibition at 10 uM after 48 hrs by sulphorhodamine B assay; settings: read-out: GI; summary of the method: as §1
[27] = test system: SK-OV-3; test: Cytotoxicity against human SKOV3 cells assessed as growth inhibition at 10 uM after 48 hrs by sulphorhodamine B assay; settings: SK-OV-3, 48 h, read-out: GI; summary of the method: as §1
[28] = test system: NCI-H522; test: Cytotoxicity against human NCI-H522 cells assessed as growth inhibition at 10 uM after 48 hrs by sulphorhodamine B assay; settings: NCI-H522, 48 h, read-out: GI; summary of the method: as §1
[29] = test system: K562; test: Cytotoxicity against human K562 cells assessed as growth inhibition at 10 uM after 48 hrs by sulphorhodamine B assay; settings: K562, 48 h, read-out: GI; summary of the method: as §1
[30] = test system: RXF 393; test: Cytotoxicity against human RXF393 cells assessed as growth inhibition at 10 uM after 48 hrs by sulphorhodamine B assay; settings: RXF 393, 48 h, read-out: GI; summary of the method: as §1
[31] = test system: HCT-15; test: Cytotoxicity against human HCT15 cells assessed as growth inhibition at 10 uM after 48 hrs by sulphorhodamine B assay; settings: HCT-15, 48 h, read-out: GI; summary of the method: as §1
[32] = test system: ACHN; test: Cytotoxicity against human ACHN cells assessed as growth inhibition at 10 uM after 48 hrs by sulphorhodamine B assay; settings: read-out: GI; summary of the method: as §1
[33] = test system: MDA-MB-435; test: Cytotoxicity against human MDA-MB-435 cells assessed as growth inhibition at 10 uM after 48 hrs by sulphorhodamine B assay; settings: MDA-MB-435, 48 h, read-out: GI; summary of the method: as §1
[34] = test system: M14; test: Cytotoxicity against human M14 cells assessed as growth inhibition at 10 uM after 48 hrs by sulphorhodamine B assay; settings: M14, 48 h, read-out: GI; summary of the method: as §1
[35] = test system: OVCAR-4; test: Cytotoxicity against human OVCAR4 cells assessed as growth inhibition at 10 uM after 48 hrs by sulphorhodamine B assay; settings: OVCAR-4, 48 h, read-out: GI; summary of the method: as §1
[36] = test system: UACC-62; test: Cytotoxicity against human UACC62 cells assessed as growth inhibition at 10 uM after 48 hrs by sulphorhodamine B assay; settings: UACC-62, 48 h, read-out: GI; summary of the method: as §1
[37] = test system: SK-MEL-5; test: Cytotoxicity against human SK-MEL-5 cells assessed as growth inhibition at 10 uM after 48 hrs by sulphorhodamine B assay; settings: SK-MEL-5, 48 h, read-out: GI; summary of the method: as §1
[38] = test system: NCI/ADR-RES; test: Cytotoxicity against human NCI/ADR-RES cells assessed as growth inhibition at 10 uM after 48 hrs by sulphorhodamine B assay; settings: read-out: GI; summary of the method: as §1
[39] = test system: DU-145; test: Cytotoxicity against human DU145 cells assessed as growth inhibition at 10 uM after 48 hrs by sulphorhodamine B assay; settings: DU-145, 48 h, read-out: GI; summary of the method: as §1
[40] = test system: HT-29; test: Cytotoxicity against human HT-29 cells assessed as growth inhibition at 10 uM after 48 hrs by sulphorhodamine B assay; settings: HT-29, 48 h, read-out: GI; summary of the method: as §1
[41] = test system: PC-3; test: Cytotoxicity against human PC3 cells assessed as growth inhibition at 10 uM after 48 hrs by sulphorhodamine B assay; settings: PC-3, 48 h, read-out: GI; summary of the method: as §1

COc1ccc(-c2c3c(nc4ncn5ncnc5c24)C(C)CCC3)cc1 (stereo unspecified)
inhibition of growth at 10 µM [1]: 31%
inhibition of growth at 10 µM [2]: < 10%
inhibition of growth at 10 µM [3]: < 10%
inhibition of growth at 10 µM [4]: < 10%
inhibition of growth at 10 µM [5]: < 10%
inhibition of growth at 10 µM [6]: < 10%
inhibition of growth at 10 µM [7]: < 10%
inhibition of growth at 10 µM [8]: 10.6%
inhibition of growth at 10 µM [9]: < 10%
inhibition of growth at 10 µM [10]: < 10%
inhibition of growth at 10 µM [11]: 15%
inhibition of growth at 10 µM [12]: < 10%
inhibition of growth at 10 µM [13]: < 10%
inhibition of growth at 10 µM [14]: < 10%
inhibition of growth at 10 µM [15]: < 10%
inhibition of growth at 10 µM [16]: < 10%
inhibition of growth at 10 µM [17]: 17.8%
inhibition of growth at 10 µM [18]: 13.5%
inhibition of growth at 10 µM [19]: < 10%
inhibition of growth at 10 µM [20]: 19%
inhibition of growth at 10 µM [21]: < 10%
inhibition of growth at 10 µM [22]: < 10%
inhibition of growth at 10 µM [23]: < 10%
inhibition of growth at 10 µM [24]: < 10%
inhibition of growth at 10 µM [25]: < 10%
inhibition of growth at 10 µM [26]: < 10%
inhibition of growth at 10 µM [27]: < 10%
inhibition of growth at 10 µM [28]: < 10%
inhibition of growth at 10 µM [29]: < 10%
inhibition of growth at 10 µM [30]: < 10%
inhibition of growth at 10 µM [31]: < 10%
inhibition of growth at 10 µM [32]: < 10%
inhibition of growth at 10 µM [33]: < 10%
inhibition of growth at 10 µM [34]: < 10%
inhibition of growth at 10 µM [35]: < 10%
inhibition of growth at 10 µM [36]: 18.3%
inhibition of growth at 10 µM [37]: < 10%
inhibition of growth at 10 µM [38]: < 10%
inhibition of growth at 10 µM [39]: < 10%
inhibition of growth at 10 µM [40]: < 10%
inhibition of growth at 10 µM [41]: 13%
